{
  "source": "ChEMBL document CHEMBL5712908",
  "about": "“A genome-wide RNAi screen reveals essential therapeutic targets of breast cancer stem cells” (2019)",
  "key": {"[1]": {"target": "Histone-lysine N-methyltransferase EZH2 (Homo sapiens) (UniProt Q15910)", "sequence (Q15910 whole entry, looked up)": "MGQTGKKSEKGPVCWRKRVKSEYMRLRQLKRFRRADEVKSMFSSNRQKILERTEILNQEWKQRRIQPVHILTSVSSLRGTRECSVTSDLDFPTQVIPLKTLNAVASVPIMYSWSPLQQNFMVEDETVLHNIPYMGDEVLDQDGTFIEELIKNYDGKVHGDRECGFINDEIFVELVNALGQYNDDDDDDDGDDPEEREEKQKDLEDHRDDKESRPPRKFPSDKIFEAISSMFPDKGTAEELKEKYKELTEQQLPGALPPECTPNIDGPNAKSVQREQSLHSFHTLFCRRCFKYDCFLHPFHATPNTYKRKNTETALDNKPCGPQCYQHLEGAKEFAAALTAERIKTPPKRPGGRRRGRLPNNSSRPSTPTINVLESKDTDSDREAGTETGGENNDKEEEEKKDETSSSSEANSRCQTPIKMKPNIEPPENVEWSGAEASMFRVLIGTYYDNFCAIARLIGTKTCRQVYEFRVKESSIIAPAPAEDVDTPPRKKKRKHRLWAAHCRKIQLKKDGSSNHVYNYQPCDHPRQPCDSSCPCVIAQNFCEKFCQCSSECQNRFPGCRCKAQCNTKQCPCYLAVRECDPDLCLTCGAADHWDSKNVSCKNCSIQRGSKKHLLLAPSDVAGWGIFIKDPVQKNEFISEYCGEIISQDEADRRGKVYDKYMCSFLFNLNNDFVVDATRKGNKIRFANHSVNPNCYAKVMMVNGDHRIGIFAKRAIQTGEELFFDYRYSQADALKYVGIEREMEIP", "assay": "Inhibition of EZH2 in human SUM159 cells assessed as increase in ALDHbr cells by LSR2 cytometer (reference value: 4.8%)", "format": "cell-based", "set-up": "scale not given: the % may be the effect or the level left", "settings": "dose 0.0 µM", "in_short": "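SUM159 cells exposed continuously for 72 h in adherent culture to graded doses centred on the IC50. ALDHbr proportion measured by ALDEFLUOR flow cytometry (LSR2) with DEAB as negative control; n = 10.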"}, "[2]": {"test_system": "SUM149PT", "assay": "Anticancer activity against human SUM149 cells assessed as ALDHbr cells by LSR2 cytometer (reference value: 6.8%)", "format": "functional", "in_short": "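Cells continuously exposed to drug for 72 h in adherent culture; single-cell suspensions stained with ALDEFLUOR kit and ALDH-high population measured by flow cytometry (LSR2) against a DEAB control. Residual ALDHbr proportion reported (n = 8), mean ± SD, Student's t-test.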"}, "[3]": {"target": "Histone acetyltransferase p300 (Homo sapiens) (UniProt Q09472)", "sequence (Q09472 whole entry)": "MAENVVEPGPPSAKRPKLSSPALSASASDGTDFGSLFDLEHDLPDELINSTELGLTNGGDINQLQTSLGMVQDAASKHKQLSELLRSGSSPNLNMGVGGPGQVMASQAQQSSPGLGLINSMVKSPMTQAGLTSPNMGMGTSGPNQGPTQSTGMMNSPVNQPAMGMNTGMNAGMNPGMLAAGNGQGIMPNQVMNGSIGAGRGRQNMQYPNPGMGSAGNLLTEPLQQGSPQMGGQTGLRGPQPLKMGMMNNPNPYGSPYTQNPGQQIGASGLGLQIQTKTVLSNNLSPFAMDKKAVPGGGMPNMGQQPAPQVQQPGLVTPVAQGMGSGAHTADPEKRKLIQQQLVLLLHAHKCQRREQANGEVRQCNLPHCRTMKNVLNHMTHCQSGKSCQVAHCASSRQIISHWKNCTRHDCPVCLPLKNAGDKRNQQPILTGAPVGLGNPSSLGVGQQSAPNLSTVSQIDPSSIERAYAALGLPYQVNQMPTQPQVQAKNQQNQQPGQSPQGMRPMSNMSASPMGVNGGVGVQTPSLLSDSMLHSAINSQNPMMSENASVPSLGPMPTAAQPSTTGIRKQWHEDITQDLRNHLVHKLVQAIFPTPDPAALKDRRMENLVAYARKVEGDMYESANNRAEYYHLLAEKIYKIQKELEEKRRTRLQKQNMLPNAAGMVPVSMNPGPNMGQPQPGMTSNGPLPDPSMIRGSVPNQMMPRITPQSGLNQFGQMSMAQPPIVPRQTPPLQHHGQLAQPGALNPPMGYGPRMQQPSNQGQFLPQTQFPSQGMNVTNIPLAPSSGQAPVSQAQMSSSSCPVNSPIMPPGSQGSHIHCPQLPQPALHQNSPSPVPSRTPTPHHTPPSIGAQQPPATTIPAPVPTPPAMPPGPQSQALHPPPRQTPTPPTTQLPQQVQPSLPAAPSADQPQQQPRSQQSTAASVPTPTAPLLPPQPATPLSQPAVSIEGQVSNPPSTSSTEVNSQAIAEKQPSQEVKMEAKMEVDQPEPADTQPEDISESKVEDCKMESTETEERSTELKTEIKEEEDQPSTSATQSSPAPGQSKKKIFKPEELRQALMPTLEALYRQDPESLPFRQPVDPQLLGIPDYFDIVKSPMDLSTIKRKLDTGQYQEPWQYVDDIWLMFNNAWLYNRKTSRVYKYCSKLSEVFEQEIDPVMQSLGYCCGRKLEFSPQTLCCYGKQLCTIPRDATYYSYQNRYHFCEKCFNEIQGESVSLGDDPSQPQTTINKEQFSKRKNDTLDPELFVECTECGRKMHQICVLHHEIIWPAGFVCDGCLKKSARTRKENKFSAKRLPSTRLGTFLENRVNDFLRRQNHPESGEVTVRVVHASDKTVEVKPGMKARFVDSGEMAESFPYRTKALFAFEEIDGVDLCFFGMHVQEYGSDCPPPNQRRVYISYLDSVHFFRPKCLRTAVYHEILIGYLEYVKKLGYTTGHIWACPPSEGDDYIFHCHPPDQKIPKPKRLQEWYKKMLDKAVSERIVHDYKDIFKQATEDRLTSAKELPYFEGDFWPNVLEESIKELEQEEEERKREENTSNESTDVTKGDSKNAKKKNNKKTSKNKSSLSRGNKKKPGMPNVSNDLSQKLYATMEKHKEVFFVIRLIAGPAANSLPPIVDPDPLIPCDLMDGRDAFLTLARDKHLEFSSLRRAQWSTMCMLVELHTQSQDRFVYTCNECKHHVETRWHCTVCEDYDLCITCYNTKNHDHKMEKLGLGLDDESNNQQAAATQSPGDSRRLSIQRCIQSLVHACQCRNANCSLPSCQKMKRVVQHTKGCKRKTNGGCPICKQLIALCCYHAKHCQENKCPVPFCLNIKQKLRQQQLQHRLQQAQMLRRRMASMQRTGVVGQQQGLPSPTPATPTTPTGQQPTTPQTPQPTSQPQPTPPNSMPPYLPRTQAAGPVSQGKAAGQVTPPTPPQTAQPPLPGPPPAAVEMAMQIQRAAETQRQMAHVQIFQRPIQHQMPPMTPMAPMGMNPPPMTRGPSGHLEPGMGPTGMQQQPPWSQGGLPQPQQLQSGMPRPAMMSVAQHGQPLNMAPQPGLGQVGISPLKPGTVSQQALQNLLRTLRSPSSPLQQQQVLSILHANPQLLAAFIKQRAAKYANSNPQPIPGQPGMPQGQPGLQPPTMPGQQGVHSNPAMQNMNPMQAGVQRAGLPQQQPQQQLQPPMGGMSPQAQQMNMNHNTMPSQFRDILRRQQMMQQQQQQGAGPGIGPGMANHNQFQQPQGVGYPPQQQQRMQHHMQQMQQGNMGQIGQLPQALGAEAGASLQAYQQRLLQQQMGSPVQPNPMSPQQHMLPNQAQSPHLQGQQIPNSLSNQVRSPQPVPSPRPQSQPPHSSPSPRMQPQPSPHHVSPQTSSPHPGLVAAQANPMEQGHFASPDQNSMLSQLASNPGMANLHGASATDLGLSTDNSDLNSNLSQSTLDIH", "assay": "Inhibition of EP300 in human SUM149 cells assessed as K-score by measuring ALDHbr cells by LSR2 cytometer", "format": "cell-based", "in_short": "(§1)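 Breast cancer lines exposed continuously for 72 h in adherent culture to a range of doses centred on the MTS-derived IC50 (72 h MTS, absorbance 540 nm). ALDHbr fraction measured by ALDEFLUOR flow cytometry (LSR2) with DEAB control. K-score = linear regression coefficient between untreated condition and the log10 dose at which ALDHbr proportion changes by 50% versus control.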"}, "[4]": {"target": "Histone acetyltransferase p300 (Homo sapiens) (UniProt Q09472)", "assay": "Inhibition of EP300 in human S68 cells assessed as K-score by measuring ALDHbr cells by LSR2 cytometer", "format": "cell-based", "in_short": "as §1"}, "[5]": {"target": "Histone acetyltransferase p300 (Homo sapiens) (UniProt Q09472)", "assay": "Inhibition of EP300 in human BrCa-MZ-01 cells assessed as K-score by measuring ALDHbr cells by LSR2 cytometer", "format": "cell-based", "in_short": "as §1"}, "[6]": {"target": "Histone acetyltransferase p300 (Homo sapiens) (UniProt Q09472)", "assay": "Inhibition of EP300 in human MDA-MB-436 cells assessed as K-score by measuring ALDHbr cells by LSR2 cytometer", "format": "cell-based", "in_short": "as §1"}, "[7]": {"target": "Histone acetyltransferase p300 (Homo sapiens) (UniProt Q09472)", "assay": "Inhibition of EP300 in human SUM159 cells assessed as K-score by measuring ALDHbr cells by LSR2 cytometer", "format": "cell-based", "in_short": "as §1"}, "[8]": {"test_system": "SUM149PT", "assay": "Antitumor activity against human SUM149 cells assessed as K-score by measuring ALDHbr cells by LSR2 cytometer", "format": "functional", "in_short": "(§2)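 Cell lines exposed for 72 h in adherent culture to a range of concentrations centred on the MTS-derived IC50. ALDHbr proportion measured by ALDEFLUOR flow cytometry (LSR2). K-score is the linear regression coefficient, on log10-transformed doses, between the untreated condition and the dose predicted to give a 50% decrease or increase in ALDHbr proportion versus control.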"}, "[9]": {"assay": "Antitumor activity against human BrCa-MZ-01 cells assessed as K-score by measuring ALDHbr cells by LSR2 cytometer", "format": "functional", "in_short": "as §2"}, "[10]": {"assay": "Antitumor activity against human S68 cells assessed as K-score by measuring ALDHbr cells by LSR2 cytometer", "format": "functional", "in_short": "as §2"}, "[11]": {"test_system": "MDA-MB-436", "assay": "Antitumor activity against human MDA-MB-436 cells assessed as K-score by measuring ALDHbr cells by LSR2 cytometer", "format": "functional", "in_short": "as §2"}, "[12]": {"test_system": "SUM-159-PT", "assay": "Antitumor activity against human SUM159 cells assessed as K-score by measuring ALDHbr cells by LSR2 cytometer", "format": "functional", "in_short": "as §2"}, "[13]": {"target": "T1, Double-stranded RNA-specific editase 1 (Homo sapiens) (UniProt P78563)", "T1 sequence (whole entry)": "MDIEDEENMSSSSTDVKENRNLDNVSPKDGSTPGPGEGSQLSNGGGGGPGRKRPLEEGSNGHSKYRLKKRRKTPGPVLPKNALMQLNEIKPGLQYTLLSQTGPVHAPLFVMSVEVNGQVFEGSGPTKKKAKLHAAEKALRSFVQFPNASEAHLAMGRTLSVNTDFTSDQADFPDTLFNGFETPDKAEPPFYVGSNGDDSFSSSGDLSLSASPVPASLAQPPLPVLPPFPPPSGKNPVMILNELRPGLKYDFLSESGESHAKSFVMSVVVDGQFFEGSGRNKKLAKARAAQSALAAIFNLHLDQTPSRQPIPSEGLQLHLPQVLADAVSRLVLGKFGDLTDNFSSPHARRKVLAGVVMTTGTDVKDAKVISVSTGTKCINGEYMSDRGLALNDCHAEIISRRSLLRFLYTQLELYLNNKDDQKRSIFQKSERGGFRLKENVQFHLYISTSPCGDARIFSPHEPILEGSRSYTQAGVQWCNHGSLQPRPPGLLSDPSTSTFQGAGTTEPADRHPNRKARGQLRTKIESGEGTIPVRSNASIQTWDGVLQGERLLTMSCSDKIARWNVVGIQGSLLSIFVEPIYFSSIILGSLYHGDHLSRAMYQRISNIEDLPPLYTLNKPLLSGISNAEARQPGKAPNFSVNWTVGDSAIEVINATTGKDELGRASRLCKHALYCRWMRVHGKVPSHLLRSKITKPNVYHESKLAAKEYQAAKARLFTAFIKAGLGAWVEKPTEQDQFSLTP", "assay": "Inhibition of ADARB1 in human S68 cells assessed as K-score by measuring ALDHbr cells by LSR2 cytometer", "format": "cell-based", "in_short": "as §1"}, "[14]": {"target": "T1, Double-stranded RNA-specific editase 1 (Homo sapiens)", "assay": "Inhibition of ADARB1 in human BrCa-MZ-01cells assessed as K-score by measuring ALDHbr cells by LSR2 cytometer", "format": "cell-based", "in_short": "as §1"}, "[15]": {"target": "T1, Double-stranded RNA-specific editase 1 (Homo sapiens)", "assay": "Inhibition of ADARB1 in human SUM149 cells assessed as K-score by measuring ALDHbr cells by LSR2 cytometer", "format": "cell-based", "in_short": "as §1"}, "[16]": {"target": "T1, Double-stranded RNA-specific editase 1 (Homo sapiens)", "assay": "Inhibition of ADARB1 in human MDA-MB-436 cells assessed as K-score by measuring ALDHbr cells by LSR2 cytometer", "format": "cell-based", "in_short": "as §1"}, "[17]": {"target": "T1, Double-stranded RNA-specific editase 1 (Homo sapiens)", "assay": "Inhibition of ADARB1 in human SUM159 cells assessed as K-score by measuring ALDHbr cells by LSR2 cytometer", "format": "cell-based", "in_short": "as §1"}, "[18]": {"test_system": "Proteasome", "assay": "Inhibition of proteasome in human SUM149 cells assessed as K-score by measuring ALDHbr cells by LSR2 cytometer", "settings": "condition breast cancer", "in_short": "as §1"}, "[19]": {"test_system": "Proteasome", "assay": "Inhibition of proteasome in human MDA-MB-436 cells assessed as K-score by measuring ALDHbr cells by LSR2 cytometer", "settings": "condition breast cancer", "in_short": "as §1"}, "[20]": {"test_system": "Proteasome", "assay": "Inhibition of proteasome in human BrCa-MZ-01 cells assessed as K-score by measuring ALDHbr cells by LSR2 cytometer", "settings": "condition breast cancer", "in_short": "as §1"}, "[21]": {"test_system": "Proteasome", "assay": "Inhibition of proteasome in human SUM159 cells assessed as K-score by measuring ALDHbr cells by LSR2 cytometer", "settings": "condition breast cancer", "in_short": "as §1"}, "[22]": {"test_system": "Proteasome", "assay": "Inhibition of proteasome in human S68 cells assessed as K-score by measuring ALDHbr cells by LSR2 cytometer", "settings": "condition breast cancer", "in_short": "as §1"}},
  "data": [
    {"smiles": "CCN(CC)c1ccc(C=O)cc1", "values": [
      {"measurement": "Activity", "setting": "[1]", "result": 0.2, "unit": "%"},
      {"measurement": "Activity", "setting": "[2]", "result": 0.3, "unit": "%"}
    ]},
    {"smiles": "CCC(=O)N1CCOc2c(cc(-c3ccc(OC)c(OC)c3)cc2OC[C@H]2CCCN(C)C2)C1", "values": [
      {"measurement": "Activity", "setting": "[3]", "result": 0.1},
      {"measurement": "Activity", "setting": "[4]", "result": 0.22},
      {"measurement": "Activity", "setting": "[5]", "result": 0.01},
      {"measurement": "Activity", "setting": "[6]", "result": 0.14},
      {"measurement": "Activity", "setting": "[7]", "result": 0.02}
    ]},
    {"smiles": "CCN(CC)CCCC(C)Nc1ccnc2cc(Cl)ccc12", "note": "(configuration not stated) [CHLOROQUINE]", "values": [
      {"measurement": "Activity", "setting": "[8]", "result": -0.01},
      {"measurement": "Activity", "setting": "[9]", "result": -0.02},
      {"measurement": "Activity", "setting": "[10]", "result": -0.02},
      {"measurement": "Activity", "setting": "[11]", "result": -0.06},
      {"measurement": "Activity", "setting": "[12]", "result": 0.04}
    ]},
    {"smiles": "Nc1ncnc2c1nnn2[C@@H]1O[C@H](CO)[C@@H](O)[C@H]1O", "values": [
      {"measurement": "Activity", "setting": "[13]", "result": -0.01},
      {"measurement": "Activity", "setting": "[14]", "result": -0.01},
      {"measurement": "Activity", "setting": "[15]", "result": 0.12},
      {"measurement": "Activity", "setting": "[16]", "result": -0.02},
      {"measurement": "Activity", "setting": "[17]", "result": -0.11}
    ]},
    {"smiles": "CC(C)C[C@H](NC(=O)[C@H](Cc1ccccc1)NC(=O)c1cnccn1)B(O)O", "note": "[BORTEZOMIB]", "values": [
      {"measurement": "Activity", "setting": "[18]", "result": -0.11},
      {"measurement": "Activity", "setting": "[19]", "result": -0.06},
      {"measurement": "Activity", "setting": "[20]", "result": -0.07},
      {"measurement": "Activity", "setting": "[21]", "result": 0.07},
      {"measurement": "Activity", "setting": "[22]", "result": -0.14}
    ]},
    {"smiles": "CC(C)C[C@H](NC(=O)[C@H](CCc1ccccc1)NC(=O)CN1CCOCC1)C(=O)N[C@@H](Cc1ccccc1)C(=O)N[C@@H](CC(C)C)C(=O)[C@@]1(C)CO1", "note": "[CARFILZOMIB]", "values": [
      {"measurement": "Activity", "setting": "[18]", "result": -0.03},
      {"measurement": "Activity", "setting": "[19]", "result": -0.08},
      {"measurement": "Activity", "setting": "[20]", "result": -0.08},
      {"measurement": "Activity", "setting": "[21]", "result": 0.01},
      {"measurement": "Activity", "setting": "[22]", "result": -0.09}
    ]}
  ]
}
